What was measured:
[1] = target: T1, Glucocorticoid receptor (Homo sapiens) (UniProt P04150); assay: Displacement of [3H]-dexamethasone from human GR receptor at 1 uM relative to control
T1 sequence (whole entry): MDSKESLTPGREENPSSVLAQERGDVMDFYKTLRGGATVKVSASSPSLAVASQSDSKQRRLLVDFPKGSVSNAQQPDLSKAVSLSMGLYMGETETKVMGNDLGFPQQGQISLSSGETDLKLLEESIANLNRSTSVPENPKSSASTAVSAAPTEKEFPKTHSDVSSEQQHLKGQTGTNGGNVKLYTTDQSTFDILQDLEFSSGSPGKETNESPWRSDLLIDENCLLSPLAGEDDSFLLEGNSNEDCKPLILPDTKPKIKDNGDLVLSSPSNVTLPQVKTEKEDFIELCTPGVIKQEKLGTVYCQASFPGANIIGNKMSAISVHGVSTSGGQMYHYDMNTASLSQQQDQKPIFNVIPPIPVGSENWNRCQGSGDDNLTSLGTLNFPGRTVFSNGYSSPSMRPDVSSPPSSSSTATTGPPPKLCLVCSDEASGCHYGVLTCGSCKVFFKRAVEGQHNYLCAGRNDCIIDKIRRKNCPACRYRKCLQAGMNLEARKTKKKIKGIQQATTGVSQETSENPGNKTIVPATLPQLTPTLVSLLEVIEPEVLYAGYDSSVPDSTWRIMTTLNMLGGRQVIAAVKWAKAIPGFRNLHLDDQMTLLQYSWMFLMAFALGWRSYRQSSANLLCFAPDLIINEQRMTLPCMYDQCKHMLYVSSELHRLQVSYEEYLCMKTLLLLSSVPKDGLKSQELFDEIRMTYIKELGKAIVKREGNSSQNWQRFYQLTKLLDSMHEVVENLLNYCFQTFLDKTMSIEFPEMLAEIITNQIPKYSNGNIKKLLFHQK
In short: (§1)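 Human GR radioligand binding with soluble receptor from IM-9 cells and 1.5 nM [3H]-dexamethasone, with test ligand at 1 µM or 0.1 µM. Specific binding reported as % inhibition of control, in duplicate.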

[2] = target: T1, Glucocorticoid receptor (Homo sapiens); assay: Displacement of [3H]-dexamethasone from GR receptor in human IM-9 cytosolic extracts using buffer solution without beta-mercaptoethanol at 100 nM preincubated for 6 hrs followed by washout and second incubation with [3H]-dexamethasone for 16 hrs relative to control
In short: (§2)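 Repeat of the wash-out protocol in buffers free of β-mercaptoethanol, with a second batch of dexamethasone mesylate. IM-9 cytosol (240 µg/assay) preincubated 6 h at 100 nM (cortisol 60 nM), charcoal-stripped and centrifuged, then given 3 nM [3H]-dexamethasone. Binding was read before wash-out or at 1–24 h as % inhibition of control, in duplicate.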

[3] = target: T1, Glucocorticoid receptor (Homo sapiens); assay: Displacement of [3H]-dexamethasone from GR receptor in human IM-9 cytosolic extracts using buffer solution without beta-mercaptoethanol at 100 nM preincubated for 6 hrs followed by washout and second incubation with [3H]-dexamethasone for 1 hr relative to control; in short: as §2
[4] = target: T1, Glucocorticoid receptor (Homo sapiens); assay: Displacement of [3H]-dexamethasone from GR receptor in human IM-9 cytosolic extracts using buffer solution without beta-mercaptoethanol at 100 nM preincubated for 6 hrs followed by washout and second incubation with [3H]-dexamethasone for 4 hrs relative to control; in short: as §2
[5] = target: T1, Glucocorticoid receptor (Homo sapiens); assay: Displacement of [3H]-dexamethasone from GR receptor in human IM-9 cytosolic extracts at 100 nM preincubated for 6 hrs followed by washout and second incubation with [3H]-dexamethasone for 16 hrs relative to control
In short: (§3)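 IM-9 cytosol (240 µg/assay) preincubated 6 h with ligand (100 nM, or 60 nM for cortisol). Unbound ligand was stripped with activated charcoal and centrifugation, then 3 nM [3H]-dexamethasone was added. Binding was read after 1, 2, 3, 4, 16 or 24 h of second incubation as % inhibition of control specific binding, in duplicate.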

[6] = target: T1, Glucocorticoid receptor (Homo sapiens); assay: Displacement of [3H]-dexamethasone from GR receptor in human IM-9 cytosolic extracts using buffer solution without beta-mercaptoethanol at 100 nM preincubated for 6 hrs followed by washout and second incubation with [3H]-dexamethasone for 2 hrs relative to control; in short: as §2
[7] = target: T1, Glucocorticoid receptor (Homo sapiens); assay: Displacement of [3H]-dexamethasone from GR receptor in human IM-9 cytosolic extracts at 100 nM preincubated for 6 hrs followed by [3H]-dexamethasone addition relative to control
[8] = target: T1, Glucocorticoid receptor (Homo sapiens); assay: Displacement of [3H]-dexamethasone from human GR receptor at 0.1 uM relative to control; in short: as §1
[9] = target: T1, Glucocorticoid receptor (Homo sapiens); assay: Displacement of [3H]-dexamethasone from GR receptor in human IM-9 cytosolic extracts using buffer solution without beta-mercaptoethanol at 100 nM preincubated for 6 hrs followed by washout and second incubation with [3H]-dexamethasone for 24 hrs relative to control; in short: as §2
[10] = target: T1, Glucocorticoid receptor (Homo sapiens); assay: Displacement of [3H]-dexamethasone from GR receptor in human IM-9 cytosolic extracts using buffer solution without beta-mercaptoethanol at 100 nM preincubated for 6 hrs followed by washout and second incubation with [3H]-dexamethasone for 3 hrs relative to control; in short: as §2
[11] = target: T1, Glucocorticoid receptor (Homo sapiens); assay: Displacement of [3H]-dexamethasone from GR receptor in human IM-9 cytosolic extracts at 100 nM preincubated for 6 hrs followed by washout and second incubation with [3H]-dexamethasone for 24 hrs relative to control; in short: as §3
[12] = target: T1, Glucocorticoid receptor (Homo sapiens); assay: Displacement of [3H]-dexamethasone from GR receptor in human IM-9 cytosolic extracts at 100 nM preincubated for 6 hrs followed by washout and second incubation with [3H]-dexamethasone for 1 hr relative to control; in short: as §3
[13] = target: T1, Glucocorticoid receptor (Homo sapiens); assay: Displacement of [3H]-dexamethasone from GR receptor in human IM-9 cytosolic extracts using buffer solution without beta-mercaptoethanol at 100 nM preincubated for 6 hrs followed by [3H]-dexamethasone addition relative to control; in short: as §2
[14] = target: T1, Glucocorticoid receptor (Homo sapiens); assay: Displacement of [3H]-dexamethasone from GR receptor in human IM-9 cytosolic extracts at 100 nM preincubated for 6 hrs followed by washout and second incubation with [3H]-dexamethasone for 4 hrs relative to control; in short: as §3
[15] = target: T1, Glucocorticoid receptor (Homo sapiens); assay: Displacement of [3H]-dexamethasone from GR receptor in human IM-9 cytosolic extracts at 100 nM preincubated for 6 hrs followed by washout and second incubation with [3H]-dexamethasone for 3 hrs relative to control; in short: as §3
[16] = target: T1, Glucocorticoid receptor (Homo sapiens); assay: Displacement of [3H]-dexamethasone from GR receptor in human IM-9 cytosolic extracts at 100 nM preincubated for 6 hrs followed by washout and second incubation with [3H]-dexamethasone for 2 hrs relative to control; in short: as §3
[17] = target: T1, Glucocorticoid receptor (Homo sapiens); assay: Displacement of [3H]-dexamethasone from GR receptor in human IM-9 cytosolic extracts using buffer solution without beta-mercaptoethanol at 60 nM preincubated for 6 hrs followed by [3H]-dexamethasone addition relative to control; in short: as §2
[18] = target: T1, Glucocorticoid receptor (Homo sapiens); assay: Displacement of [3H]-dexamethasone from GR receptor in human IM-9 cytosolic extracts at 60 nM preincubated for 6 hrs followed by washout and second incubation with [3H]-dexamethasone for 3 hrs relative to control; in short: as §3
[19] = target: T1, Glucocorticoid receptor (Homo sapiens); assay: Displacement of [3H]-dexamethasone from GR receptor in human IM-9 cytosolic extracts using buffer solution without beta-mercaptoethanol at 60 nM preincubated for 6 hrs followed by washout and second incubation with [3H]-dexamethasone for 16 hrs relative to control; in short: as §2
[20] = target: T1, Glucocorticoid receptor (Homo sapiens); assay: Displacement of [3H]-dexamethasone from GR receptor in human IM-9 cytosolic extracts at 60 nM preincubated for 6 hrs followed by washout and second incubation with [3H]-dexamethasone for 16 hrs relative to control; in short: as §3
[21] = target: T1, Glucocorticoid receptor (Homo sapiens); assay: Displacement of [3H]-dexamethasone from GR receptor in human IM-9 cytosolic extracts at 60 nM preincubated for 6 hrs followed by washout and second incubation with [3H]-dexamethasone for 4 hrs relative to control; in short: as §3
[22] = target: T1, Glucocorticoid receptor (Homo sapiens); assay: Displacement of [3H]-dexamethasone from GR receptor in human IM-9 cytosolic extracts at 60 nM preincubated for 6 hrs followed by washout and second incubation with [3H]-dexamethasone for 24 hrs relative to control; in short: as §3
[23] = target: T1, Glucocorticoid receptor (Homo sapiens); assay: Displacement of [3H]-dexamethasone from GR receptor in human IM-9 cytosolic extracts using buffer solution without beta-mercaptoethanol at 60 nM preincubated for 6 hrs followed by washout and second incubation with [3H]-dexamethasone for 24 hrs relative to control; in short: as §2
[24] = target: T1, Glucocorticoid receptor (Homo sapiens); assay: Displacement of [3H]-dexamethasone from GR receptor in human IM-9 cytosolic extracts at 60 nM preincubated for 6 hrs followed by [3H]-dexamethasone addition relative to control
[25] = target: T1, Glucocorticoid receptor (Homo sapiens); assay: Displacement of [3H]-dexamethasone from GR receptor in human IM-9 cytosolic extracts at 60 nM preincubated for 6 hrs followed by washout and second incubation with [3H]-dexamethasone for 2 hrs relative to control; in short: as §3
[26] = target: T1, Glucocorticoid receptor (Homo sapiens); assay: Displacement of [3H]-dexamethasone from GR receptor in human IM-9 cytosolic extracts at 60 nM preincubated for 6 hrs followed by washout and second incubation with [3H]-dexamethasone for 1 hr relative to control; in short: as §3

inhibition [1] [%] | inhibition [2] [%] | inhibition [3] [%] | inhibition [4] [%] | inhibition [5] [%] | inhibition [7] [%] | inhibition [8] [%] | inhibition [9] [%] | inhibition [10] [%] | inhibition [11] [%] | inhibition [12] [%] | inhibition [13] [%] | inhibition [15] [%] | inhibition [16] [%] | other results | SMILES
92 | 37 | -1 | 0 | 1 | 78 | 78 | 8 | -6 | 2 | -4 | 78 | – | – | inhibition [6]: -8% | CCN(CC(O)(CNC(=O)c1cnn(-c2ccc(F)cc2)c1N)C(F)(F)F)C(=O)c1c(Cl)ccc(NC(=O)CCl)c1Cl (configuration not stated)
96 | -5 | – | -10 | 31 | 74 | 74 | -2 | – | – | 21 | 74 | 24 | 17 | inhibition [14]: 6% | C=CC(=O)Nc1ccc(Cl)c(C(=O)N(CC)CC(O)(CNC(=O)c2cnn(-c3ccc(F)cc3)c2N)C(F)(F)F)c1Cl (configuration not stated)
– | 46 | 3 | 3 | 13 | 93 | – | 13 | -2 | 23 | 7 | 93 | 7 | 3 | – | C[C@@H]1C[C@H]2[C@@H]3CCC4=CC(=O)C=C[C@]4(C)[C@@]3(F)[C@@H](O)C[C@]2(C)[C@@]1(O)C(=O)COS(C)(=O)=O
– | – | – | – | – | – | – | – | – | – | – | – | – | – | inhibition [17]: 69%; inhibition [18]: 4%; inhibition [19]: 16%; inhibition [20]: 5%; inhibition [21]: -1%; inhibition [22]: 12%; inhibition [23]: -8%; inhibition [24]: 69%; inhibition [25]: 6%; inhibition [26]: 3% | C[C@]12CCC(=O)C=C1CC[C@@H]1[C@@H]2[C@@H](O)C[C@@]2(C)[C@H]1CC[C@]2(O)C(=O)CO
